Data as given in ChEMBL document CHEMBL1142938 (J Med Chem, 2007).

Columns and labels:
[1] = target: T1, Adenosine receptor A1 (Homo sapiens, UniProt P30542); test: Displacement of [3H]CCPA from human recombinant adenosine A1 receptor expressed in CHO cells; type: cell-based
T1 sequence (P30542 whole entry): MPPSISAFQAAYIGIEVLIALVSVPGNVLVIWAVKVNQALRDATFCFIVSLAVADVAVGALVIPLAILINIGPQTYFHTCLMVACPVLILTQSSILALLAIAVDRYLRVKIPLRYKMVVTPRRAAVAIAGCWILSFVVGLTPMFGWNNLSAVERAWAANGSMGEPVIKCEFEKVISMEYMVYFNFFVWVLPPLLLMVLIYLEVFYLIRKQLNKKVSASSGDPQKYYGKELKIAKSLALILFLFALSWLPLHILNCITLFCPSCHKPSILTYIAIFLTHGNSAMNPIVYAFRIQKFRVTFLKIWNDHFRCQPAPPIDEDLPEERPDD

[2] = target: Adenosine receptor A2a (Homo sapiens, UniProt P29274); test: Displacement of [3H]NECA from human recombinant adenosine A2A receptor expressed in CHO cells; type: cell-based
Summary of the method: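 Competition binding with [3H]NECA at 30 nM on stably transfected CHO cells. Nonspecific binding defined with 1 mM theophylline. Dissociation constants (Ki) obtained by nonlinear curve fitting.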

[3] = target: T2, Adenosine receptor A3 (Homo sapiens, UniProt P0DMS8); test: Displacement of [3H]NECA from human recombinant adenosine A3 receptor expressed in CHO cells; type: cell-based
T2 sequence (P0DMS8 whole entry): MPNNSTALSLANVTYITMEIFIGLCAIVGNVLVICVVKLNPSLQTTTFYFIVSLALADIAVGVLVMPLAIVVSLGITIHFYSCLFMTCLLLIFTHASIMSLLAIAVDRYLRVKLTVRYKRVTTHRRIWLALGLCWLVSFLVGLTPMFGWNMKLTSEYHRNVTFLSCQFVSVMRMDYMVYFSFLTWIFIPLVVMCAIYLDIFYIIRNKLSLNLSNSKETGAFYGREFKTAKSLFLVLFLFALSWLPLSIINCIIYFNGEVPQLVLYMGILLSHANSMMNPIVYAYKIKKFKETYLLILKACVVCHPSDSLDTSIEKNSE
Summary of the method: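 [3H]NECA used at 10 nM as radioligand in competition experiments, stably transfected CHO cells. Nonspecific binding defined with 1 mM theophylline. Ki from nonlinear curve fitting.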

[4] = target: Adenosine receptors; A1 & A3 (Homo sapiens) (UniProt P30542+P0DMS8); test: Selectivity for human adenosine A3 receptor over human adenosine A1 receptor; type: protein assay
[5] = target: Adenosine receptors; A2a & A3 (Homo sapiens) (UniProt P0DMS8+P29274); test: Selectivity for human adenosine A3 receptor over human adenosine A2A receptor; type: protein assay
[6] = target: T3, Adenosine receptor A3 (Homo sapiens) (UniProt P0DMS8); test: Activity at human adenosine A3 receptor assessed as inhibition of forskolin-stimulated cAMP production in CHO cells; type: functional, cell-based; design: concentration or dose not given beside the values
T3 sequence (whole entry): T2 sequence (P0DMS8 whole entry)

Adenosine receptor A2a, sequence (P29274 whole entry): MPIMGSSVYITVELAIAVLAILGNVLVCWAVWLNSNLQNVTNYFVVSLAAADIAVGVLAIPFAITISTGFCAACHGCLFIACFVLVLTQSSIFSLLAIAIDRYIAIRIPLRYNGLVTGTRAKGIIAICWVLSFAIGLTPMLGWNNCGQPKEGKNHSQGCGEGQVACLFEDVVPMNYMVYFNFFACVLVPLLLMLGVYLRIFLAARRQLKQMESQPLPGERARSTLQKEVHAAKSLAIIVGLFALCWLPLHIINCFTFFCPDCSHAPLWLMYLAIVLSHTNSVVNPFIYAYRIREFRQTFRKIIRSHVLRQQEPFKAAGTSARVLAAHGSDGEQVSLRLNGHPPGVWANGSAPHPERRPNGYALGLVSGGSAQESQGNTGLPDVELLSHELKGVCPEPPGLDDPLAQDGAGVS

| Structure (SMILES) | Ki [1] [nM] | Ki [2] [nM] | Ki [3] [nM] | Ratio Ki [4] | Ratio Ki [5] | Activity [6] [%] |
| --- | --- | --- | --- | --- | --- | --- |
| CCCCCc1ccc(C#Cc2nc(NOC)c3ncn([C@@H]4O[C@H](C(=O)NCC)[C@@H](O)[C@H]4O)c3n2)cc1 | 4090 | 27100 | 68 | 60 | 399 | – |
| CONc1nc(C#Cc2ccc(OC)cc2)nc2c1ncn2[C@@H]1O[C@H](CO)[C@@H](O)[C@H]1O | 1870 | 1780 | 4.3 | 435 | 414 | – |
| CONc1nc(C#CCCCC#N)nc2c1ncn2[C@@H]1O[C@H](CO)[C@@H](O)[C@H]1O | 282 | 1820 | 4.1 | 69 | 444 | – |
| CONc1nc(C#Cc2ccc(C(N)=O)cc2)nc2c1ncn2[C@@H]1O[C@H](CO)[C@@H](O)[C@H]1O | 901 | 3130 | 5.2 | 173 | 602 | – |
| CCCCCc1ccc(C#Cc2nc(NOC)c3ncn([C@@H]4O[C@H](C(=O)NC)[C@@H](O)[C@H]4O)c3n2)cc1 | 48100 | 31700 | 55 | 874 | 576 | – |
| CONc1nc(C#Cc2cccc(C(F)(F)F)c2)nc2c1ncn2[C@@H]1O[C@H](CO)[C@@H](O)[C@H]1O | 2450 | 8270 | 23 | 106 | 360 | – |
| CONc1nc(C#Cc2ccncc2)nc2c1ncn2[C@@H]1O[C@H](CO)[C@@H](O)[C@H]1O | 1190 | 6310 | 6 | 198 | 1100 | – |
| CCNC(=O)[C@H]1O[C@@H](n2cnc3c(N)nc(C#Cc4ccccc4)nc32)[C@H](O)[C@@H]1O | – | – | – | 90 | 100 | – |
| CCNC(=O)[C@H]1O[C@@H](n2cnc3c(NOC)nc(C#Cc4ccc(C)cc4)nc32)[C@H](O)[C@@H]1O | 1420 | 4600 | 6.8 | 209 | 676 | – |
| CONc1nc(I)nc2c1ncn2[C@@H]1O[C@H](CO)[C@@H](O)[C@H]1O | 58 | 12400 | 7.4 | 8 | 1700 | – |
| CONc1nc(C#Cc2ccc(F)cc2)nc2c1ncn2[C@@H]1O[C@H](CO)[C@@H](O)[C@H]1O | 2790 | 3960 | 4.4 | 634 | 900 | – |
| CONc1nc(C#CCC(C)O)nc2c1ncn2[C@@H]1O[C@H](CO)[C@@H](O)[C@H]1O (some centres not stated) | 95 | 758 | 5.4 | 18 | 140 | – |
| CONc1nc(C#Cc2cccnc2)nc2c1ncn2[C@@H]1O[C@H](CO)[C@@H](O)[C@H]1O | 255 | 12500 | 7.9 | 32 | 1600 | – |
| CCCCCc1ccc(C#Cc2nc(NOC)c3ncn([C@@H]4O[C@H](CO)[C@@H](O)[C@H]4O)c3n2)cc1 | 730 | 6520 | 39 | 19 | 167 | – |
| C#Cc1nc(NOC)c2ncn([C@@H]3O[C@H](CO)[C@@H](O)[C@H]3O)c2n1 | 25 | 3140 | 23 | 1 | 136 | – |
| CONc1nc(C#Cc2ccc(C)cc2)nc2c1ncn2[C@@H]1O[C@H](CO)[C@@H](O)[C@H]1O | 1380 | 35100 | 5.9 | 234 | 6000 | – |
| CONc1nc(C#C[Si](C)(C)C)nc2c1ncn2[C@@H]1O[C@H](CO)[C@@H](O)[C@H]1O | 22 | 5740 | 13 | 1.7 | 441 | – |
| Nc1nc(C#Cc2ccccc2)nc2c1ncn2[C@@H]1O[C@H](CO)[C@@H](O)[C@H]1O | – | – | – | 24 | 23 | – |

Now from value to compound:

| Ki [1] [nM] | Ki [2] [nM] | Ki [3] [nM] | Ratio Ki [4] | Ratio Ki [5] | Activity [6] [%] | Structure (SMILES) |
| --- | --- | --- | --- | --- | --- | --- |
| 1230 | 4210 | 4 | 307 | 1100 | – | CCNC(=O)[C@H]1O[C@@H](n2cnc3c(NOC)nc(C#Cc4ccc(C(C)=O)cc4)nc32)[C@H](O)[C@@H]1O |
| 53800 | 10400 | 2.5 | 21500 | 4200 | 41 | CNC(=O)[C@H]1O[C@@H](n2cnc3c(NOC)nc(C#Cc4ccc(C(C)=O)cc4)nc32)[C@H](O)[C@@H]1O |
| – | 14700 | 3.3 | 3600 | 4500 | – | CNC(=O)[C@H]1O[C@@H](n2cnc3c(NOC)nc(C#Cc4ccc(C)cc4)nc32)[C@H](O)[C@@H]1O |
| 1880 | 6290 | 3.2 | 587 | 2000 | – | CCNC(=O)[C@H]1O[C@@H](n2cnc3c(NOC)nc(C#Cc4ccc(F)cc4)nc32)[C@H](O)[C@@H]1O |
| 53 | 5290 | 2.8 | 19 | 1900 | – | CCNC(=O)[C@H]1O[C@@H](n2cnc3c(NOC)nc(I)nc32)[C@H](O)[C@@H]1O |
| 437 | 2960 | 2.3 | 190 | 1300 | 94 | CONc1nc(C#Cc2ccccn2)nc2c1ncn2[C@@H]1O[C@H](CO)[C@@H](O)[C@H]1O |
| 1280 | 2680 | 3 | 427 | 893 | 81 | CONc1nc(C#Cc2ccc(C(C)=O)cc2)nc2c1ncn2[C@@H]1O[C@H](CO)[C@@H](O)[C@H]1O |
| 1210 | 4290 | 3.8 | 318 | 1100 | 81 | CONc1nc(C#Cc2ccccc2)nc2c1ncn2[C@@H]1O[C@@H](CO)[C@@H](O)[C@H]1O |
| 9140 | 16300 | 1.9 | 4800 | 8600 | 38 | CNC(=O)[C@H]1O[C@@H](n2cnc3c(NOC)nc(C#Cc4ccccc4)nc32)[C@H](O)[C@@H]1O |
| 97 | 267 | 2.8 | 35 | 95 | – | CCCCC#Cc1nc(NOC)c2ncn([C@@H]3O[C@H](CO)[C@@H](O)[C@H]3O)c2n1 |
| 153 | 12100 | 1.7 | 90 | 7100 | – | CNC(=O)[C@H]1O[C@@H](n2cnc3c(NOC)nc(I)nc32)[C@H](O)[C@@H]1O |
| 3000 | 18700 | 1.9 | 1600 | 9800 | – | CNC(=O)[C@H]1O[C@@H](n2cnc3c(NOC)nc(C#Cc4ccc(F)cc4)nc32)[C@H](O)[C@@H]1O |
| 766 | 3080 | 3.7 | 207 | 832 | – | CONc1nc(C#Cc2ccc(CC#N)cc2)nc2c1ncn2[C@@H]1O[C@H](CO)[C@@H](O)[C@H]1O |
| 3990 | 18000 | 1.1 | 3600 | 16400 | 34 | CNC(=O)[C@H]1O[C@@H](n2cnc3c(NOC)nc(C#Cc4ccccn4)nc32)[C@H](O)[C@@H]1O |
| 175 | 6460 | 1.6 | 109 | 4000 | – | CCNC(=O)[C@H]1O[C@@H](n2cnc3c(NOC)nc(C#Cc4ccccn4)nc32)[C@H](O)[C@@H]1O |
| 1880 | – | 3.5 | – | – | 35 | CCNC(=O)[C@H]1O[C@@H](n2cnc3c(NOC)nc(C#Cc4ccccc4)nc32)[C@H](O)[C@@H]1O |
